Experimental data taken from ChEMBL document CHEMBL1151937, “Synthesis and evaluation of an acyl-chain unsaturated analog of the Th2 biasing, immunostimulatory glycolipid, OCH” (Bioorg Med Chem Lett, 2009).
Calls of active or inactive are those of the source. No cut-off for these calls is given here.

Experiments:
Assay type in all cases: functional, cell-based
[1] = test system: Splenocyte; assay: Stimulation of mouse splenocyte proliferation by [3H]thymidine after 48 hrs by incorporation assay
Outline: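 Mouse splenocytes exposed to lipid at varying concentrations; proliferation read out as tritiated thymidine incorporation. Values are means of duplicate wells.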

[2] = test system: Splenocyte; assay: Stimulation of IFN-gamma production in C57BL/6 mouse splenocytes after 48 hrs by ELISA
Outline: (§1)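 C57BL/6 mouse splenocytes cultured 48 h with lipid over a range of concentrations; IL-4 and IFNγ measured in culture supernatants by standard sandwich ELISA. Values are means of duplicate wells.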

[3] = test system: Splenocyte; assay: Stimulation of IL4 production in C57BL/6 mouse splenocytes after 48 hrs by ELISA; outline: as §1
[4] = test system: iNKT; assay: Stimulation of human iNKT cell proliferation

Row | SMILES | Activity [1] | Activity [2] | Activity [3] | Activity [4]
1 | CCCCC/C=C\C/C=C\CCCCCCCCCC(=O)N[C@@H](CO[C@H]1O[C@H](CO)[C@H](O)[C@H](O)[C@H]1O)[C@H](O)CCCCCC | Active | Active | Active | inactive
2 | CCCCCCCCCCCCCCCCCCCC(=O)N[C@@H](CO[C@H]1O[C@H](CO)[C@H](O)[C@H](O)[C@H]1O)[C@H](O)CCCCCC | Active | inactive | inactive | inactive
3 | CCCCCCCCCCCCCCCCCCCCCCCC(=O)N[C@@H](CO[C@H]1O[C@H](CO)[C@H](O)[C@H](O)[C@H]1O)[C@H](O)[C@H](O)CCCCC | Active | – | – | Active
4 | CCCCCCCCCCCCCCCCCCCC(=O)N[C@@H](CO[C@H]1O[C@H](CO)[C@H](O)[C@H](O)[C@H]1O)[C@H](O)[C@H](O)CCCCC | Active | inactive | inactive | inactive
5 | CCCCC/C=C\C/C=C\CCCCCCCCCC(=O)N[C@@H](CO[C@H]1O[C@H](CO)[C@H](O)[C@H](O)[C@H]1O)[C@H](O)[C@H](O)CCCCCCCCCCCCCC | Active | – | – | Active
